Assay results as given in ChEMBL document CHEMBL1152248, “The 'Ethereal' nature of TLR4 agonism and antagonism in the AGP class of lipid A mimetics” (Bioorg Med Chem Lett, 2008).
Active and inactive are the calls of the source. No cut-off for these calls is given here.

Experiments:
[1] = biological target: T1, Toll-like receptor 4 (Homo sapiens, UniProt O00206); assay: Antagonist activity at TLR4 in human PBMC assessed as inhibition of LPS-stimulated TNFalpha production pre-incubated for 30 mins before LPS challenge measured after 18 hrs by ELISA; type: functional
T1 sequence (O00206 whole entry): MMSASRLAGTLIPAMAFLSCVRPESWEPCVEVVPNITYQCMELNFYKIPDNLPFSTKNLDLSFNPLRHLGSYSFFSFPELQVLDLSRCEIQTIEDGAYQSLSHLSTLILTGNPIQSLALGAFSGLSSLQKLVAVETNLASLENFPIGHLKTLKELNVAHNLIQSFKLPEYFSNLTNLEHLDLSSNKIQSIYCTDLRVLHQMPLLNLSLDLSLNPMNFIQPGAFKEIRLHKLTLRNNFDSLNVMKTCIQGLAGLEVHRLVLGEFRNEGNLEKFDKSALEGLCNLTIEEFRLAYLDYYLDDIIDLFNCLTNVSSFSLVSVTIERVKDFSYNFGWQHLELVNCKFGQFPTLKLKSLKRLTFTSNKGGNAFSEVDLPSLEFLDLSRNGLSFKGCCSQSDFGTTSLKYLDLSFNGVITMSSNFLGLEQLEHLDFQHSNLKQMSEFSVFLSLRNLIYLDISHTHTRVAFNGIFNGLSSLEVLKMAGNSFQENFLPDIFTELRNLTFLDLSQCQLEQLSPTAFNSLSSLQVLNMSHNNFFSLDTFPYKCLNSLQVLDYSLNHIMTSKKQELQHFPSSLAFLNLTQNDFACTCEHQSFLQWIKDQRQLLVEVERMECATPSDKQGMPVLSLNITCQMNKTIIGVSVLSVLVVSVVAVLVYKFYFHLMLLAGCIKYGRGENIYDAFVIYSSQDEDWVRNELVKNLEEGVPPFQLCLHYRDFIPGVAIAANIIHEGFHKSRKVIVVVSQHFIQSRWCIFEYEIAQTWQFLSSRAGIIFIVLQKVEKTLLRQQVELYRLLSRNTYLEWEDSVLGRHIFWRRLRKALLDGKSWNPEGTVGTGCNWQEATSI
Procedure, shortened: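 Adherence-isolated human monocytes were preincubated with compound for 30 min, then stimulated with 100 ng/mL E. coli LPS. Supernatant TNF-α was measured by ELISA after 18 h. IC50 was fitted with a four-parameter logistic dose–response model.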

[2] = biological target: T1, Toll-like receptor 4; assay: Agonist activity at TLR4 in human PBMC assessed as induction of TNFalpha production after 18 hrs by sandwich ELISA; type: functional
Procedure, shortened: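 Human monocytes were isolated by 2 h adherence to tissue-culture plates. They were exposed to compound over a 0–10,000 range in 0.2% aq triethanolamine (TEOA) for 18 h. TNF-α in supernatants was measured by sandwich ELISA. Data are three replicate samples from one of three donors. ED50 was fitted with a four-parameter logistic dose–response model.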

[3] = tested on: Mus musculus; assay: Inhibition of LPS-induced serum TNFalpha production in iv dosed BALB/c mouse after 1.5 hrs by ELISA; type: functional, organism-based
Procedure, shortened: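 BALB/c mice (n = 3) were given 5 ng LPS iv, either alone or together with 0.2% TEOA vehicle or test compound. Serum was collected 1.5 h post-injection and TNF-α was measured by ELISA.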

[4] = tested on: Listeria monocytogenes; assay: Inhibition of CRX-527-mediated protection against Listeria monocytogenes infected iv dosed BALB/c mouse administered 2 days prior to bacterial challenge measured after 2 days; type: organism-based; details: in vivo, 48 h
Procedure, shortened: (§1)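 BALB/c mice got AGP iv in 100 µL of 0.2% aq TEOA 2 days before iv challenge with 10^5 L. monocytogenes. Two days after challenge, splenic CFUs were counted by serial dilution of homogenates. Log10 relative protection is control-group log10 CFU/spleen minus test-group log10 CFU/spleen.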

[5] = tested on: Influenza A virus; assay: Protection against Influenza A/HK/68 virus infected BALB/c mouse assessed as survival at 5 mg/kg, intranasal administered 2 days prior to influenza challenge measured after 21 days; type: functional; details: inhaled or nasal
Procedure, shortened: (§2)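 Female/male unspecified BALB/c mice, 8 per group, given compound intranasally in 0.2% aqueous triethanolamine vehicle 2 days before intranasal influenza challenge. Vehicle-only group as control. Read-out is percent survival, recorded over 21 days after viral challenge.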

[6] = tested on: Influenza A virus; assay: Protection against Influenza A/HK/68 virus infected BALB/c mouse assessed as survival at 0.5 mg/kg, intranasal administered 2 days prior to influenza challenge measured after 21 days; type: functional; details: inhaled or nasal; procedure, shortened: as §2
[7] = tested on: Influenza A virus; assay: Protection against Influenza A/HK/68 virus infected BALB/c mouse assessed as survival at 0.05 mg/kg, intranasal administered 2 days prior to influenza challenge measured after 21 days; type: functional; details: inhaled or nasal; procedure, shortened: as §2
[8] = tested on: Influenza A virus; assay: Protection against Influenza A/HK/68 virus infected BALB/c mouse assessed as survival at 0.005 mg/kg, intranasal administered 2 days prior to influenza challenge measured after 21 days; type: functional; details: inhaled or nasal; procedure, shortened: as §2
[9] = tested on: Listeria monocytogenes; assay: Protection against Listeria monocytogenes infected iv dosed BALB/c mouse assessed as reduction in splenic bacteria administered 2 days prior to bacterial challenge measured after 2 days; type: functional, organism-based; procedure, shortened: as §1

Compound	IC50 [1]	Activity [2]	Activity [3]	Activity [4]	Activity [1]	ED50 [2]	survival at 5 mg/kg [5]	survival at 0.5 mg/kg [6]	survival at 0.05 mg/kg [7]	survival at 0.005 mg/kg [8]	Activity [9]
CCCCCCCCCCC[C@H](CC(=O)N[C@H]1[C@H](OC[C@H](NC(=O)C[C@@H](CCCCCCCCCCC)OCCCCCC)C(=O)O)O[C@H](CO)[C@@H](OP(=O)(O)O)[C@@H]1OC(=O)C[C@@H](CCCCCCCCCCC)OCCCCCC)OCCCCCC	5.3 nM	inactive	inactive	Not Active							
CCCCCCCCCCC[C@H](CC(=O)N[C@H]1[C@H](OC[C@H](NC(=O)C[C@@H](CCCCCCCCCCC)OCCCCCCCCCC)C(=O)O)O[C@H](CO)[C@@H](OP(=O)(O)O)[C@@H]1OC(=O)C[C@@H](CCCCCCCCCCC)OCCCCCCCCCC)OCCCCCCCCCC					inactive	0.17 nM	100%	80%	60%	20%	Active
CCCCCCCCCCC[C@H](CC(=O)N[C@H]1[C@H](OC[C@H](NC(=O)C[C@@H](CCCCCCCCCCC)OC(=O)CCCCCCCCC)C(=O)O)O[C@H](CO)[C@@H](OP(=O)(O)O)[C@@H]1OC(=O)C[C@@H](CCCCCCCCCCC)OC(=O)CCCCCCCCC)OC(=O)CCCCCCCCC					inactive	0.39 nM	100%	70%	70%	30%	Active
CCCCCCCCCCC[C@H](CC(=O)N[C@H]1[C@H](OC[C@H](NC(=O)C[C@@H](CCCCCCCCCCC)OC(=O)CCCCC)C(=O)O)O[C@H](CO)[C@@H](OP(=O)(O)O)[C@@H]1OC(=O)C[C@@H](CCCCCCCCCCC)OC(=O)CCCCC)OC(=O)CCCCC	2.4 nM	inactive	Active	Dose-dependent effect							
